Data published in ChEMBL document CHEMBL3244146, “Pyranenamines: a new series of antiallergic compounds” (1979).

Assays:
Rattus norvegicus [1] = assay: Antiallergic activity in rat assessed as inhibition of egg albumin-induced passive cutaneous anaphylaxis at 10 mg/kg, iv treated for 30 secs followed by egg albumin-challenge measured after 30 mins relative to control; format: functional; conditions: 0.5 h
Rattus norvegicus [2] = assay: Antiallergic activity in iv dosed rat assessed as inhibition of egg albumin-induced passive cutaneous anaphylaxis treated for 30 secs followed by egg albumin-challenge measured after 30 mins; format: functional; conditions: 0.5 h, read-out: ID50 (the source's name)
Lung [3] = assay: Antiallergic activity in passively sensitized albino rat lungs assessed as inhibition of antigen-induced histamine release at 1 x 10^-6 M by fluorometric analysis relative to control; format: functional
In short: (§1)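 Fragmented lung from adult male Charles River albino rats, passively sensitized, then antigen-challenged with compound present; released histamine measured fluorometrically; inhibition reported relative to control, with replicate count given as number of separate lung preparations.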

Lung [4] = assay: Antiallergic activity in passively sensitized albino rat lungs assessed as inhibition of antigen-induced histamine release at 1 x 10^-7 M by fluorometric analysis relative to control; format: functional; in short: as §1
Lung [5] = assay: Antiallergic activity in passively sensitized albino rat lungs assessed as inhibition of antigen-induced histamine release at 1 x 10^-8 M by fluorometric analysis relative to control; format: functional; in short: as §1
Rattus norvegicus [6] = assay: Antiallergic activity in po dosed rat assessed as inhibition of egg albumin-induced passive cutaneous anaphylaxis treated for 15 mins followed by egg albumin-challenge measured after 30 mins; format: functional; conditions: read-out: ID50 (the source's name)
In short: (§2)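 Oral PCA in rats: intradermal antiserum at four back sites (dose giving ~12×12 mm wheal), compound po 48 h later, 15 min before iv challenge with 0.5 mL saline containing 5 mg Evans blue plus 5 mg egg albumin; skin bluing read 30 min after challenge on two axes per wheal; six rats per dose versus ≥6 vehicle controls; percent inhibition from mean wheal size, one-sided t test.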

Lung [7] = assay: Antiallergic activity in passively sensitized albino rat lungs assessed as inhibition of antigen-induced histamine release at 1 x 10^-5 M by fluorometric analysis relative to control; format: functional; in short: as §1
[8] = Antiallergic activity in passively sensitized rhesus monkey lungs assessed as inhibition of antigen-induced histamine release at 1 x 10^-4 M by fluorometric analysis relative to control; format: functional, Macaca mulatta, Lung
In short: (§3)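 Passively sensitized fragmented lung from a young adult male rhesus monkey, challenged with IgE-antihuman IgE; histamine release measured fluorometrically and SRS-A estimated by guinea pig ileum bioassay; inhibition relative to control; replicates given as number of separate lung preparations.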

[9] = Antiallergic activity in passively sensitized rhesus monkey lungs assessed as inhibition of antigen-induced slow reacting substance of anaphylaxis release at 1 x 10^-4 M relative to control; format: functional, Macaca mulatta, Lung; in short: as §3
Rattus norvegicus [10] = assay: Antiallergic activity in rat assessed as inhibition of egg albumin-induced passive cutaneous anaphylaxis at 25 mg/kg, po treated for 15 mins followed by egg albumin-challenge measured after 30 mins relative to control; format: functional; in short: as §2
Rattus norvegicus [11] = assay: Antiallergic activity in rat assessed as inhibition of egg albumin-induced passive cutaneous anaphylaxis at 0.5 mg/kg, iv treated for 30 secs followed by egg albumin-challenge measured after 30 mins relative to control; format: functional; conditions: 0.5 h
Rattus norvegicus [12] = assay: Antiallergic activity in rat assessed as inhibition of egg albumin-induced passive cutaneous anaphylaxis at 50 mg/kg, po treated for 15 mins followed by egg albumin-challenge measured after 30 mins relative to control; format: functional; in short: as §2
Rattus norvegicus [13] = assay: Antiallergic activity in rat assessed as inhibition of egg albumin-induced passive cutaneous anaphylaxis at 5 mg/kg, iv treated for 30 secs followed by egg albumin-challenge measured after 30 mins relative to control; format: functional; conditions: 0.5 h
[14] = Antiallergic activity in passively sensitized rhesus monkey lungs assessed as inhibition of antigen-induced histamine release at 1 x 10^-5 M by fluorometric analysis relative to control; format: functional, Macaca mulatta, Lung; in short: as §3
[15] = Antiallergic activity in passively sensitized rhesus monkey lungs assessed as inhibition of antigen-induced slow reacting substance of anaphylaxis release at 1 x 10^-5 M relative to control; format: functional, Macaca mulatta, Lung; in short: as §3

Structure (SMILES)	inhibition in vivo at 10 mg/kg (Rattus norvegicus [1]) [%]	ED50 (Rattus norvegicus [2]) [mg/kg]	inhibition in vivo at 25 mg/kg (Rattus norvegicus [10]) [%]	other results
CC(=O)C1=C(O)/C(=C(\C)Nc2ccc([N+](=O)[O-])cc2)C(=O)OC1=O	17			
CCC(=O)Nc1cc(N/C(C)=C2\C(=O)OC(=O)C(C(C)=O)=C2O)ccc1O		0.4		inhibition (INH) (Lung [3]): 66%; inhibition (INH) (Lung [4]): 70%; inhibition (INH) (Lung [5]): 41%; ED50 (Rattus norvegicus [6]): 0.6 mg/kg; inhibition (INH) (Lung [7]): 65%
CC(=O)Nc1cc(N)cc(N/C(C)=C2\C(=O)OC(=O)C(C(C)=O)=C2O)c1		0.1	11	inhibition (INH) [8]: 17%; inhibition (INH) [9]: 8%
CC(=O)C1=C(O)/C(=C(\C)Nc2ccc(F)cc2)C(=O)OC1=O	54			
CC(=O)C1=C(O)/C(=C(\C)Nc2ccc(O)c(NC(=O)C(C)C)c2)C(=O)OC1=O		0.2		inhibition (INH) (Lung [3]): 78%; inhibition (INH) (Lung [4]): 81%; ED50 (Rattus norvegicus [6]): 3.3 mg/kg
CC(=O)C1=C(O)/C(=C(\C)Nc2ccc(NC(=O)C(C)C)cc2)C(=O)OC1=O			4	inhibition in vivo at 0.5 mg/kg (Rattus norvegicus [11]): 64%; inhibition (INH) (Lung [3]): 60%; inhibition (INH) (Lung [7]): 92%
CC(=O)Nc1cc(NC(C)=O)cc(N/C(C)=C2\C(=O)OC(=O)C(C(C)=O)=C2O)c1		0.01		inhibition in vivo at 50 mg/kg (Rattus norvegicus [12]): -1%
CC(=O)C1=C(O)/C(=C(\C)N)C(=O)OC1=O				inhibition in vivo at 5 mg/kg (Rattus norvegicus [13]): 17%
CCCC(=O)c1c(O)oc(=O)c(C(=O)CCC)c1O	3			
CC(=O)C1=C(O)/C(=C(\C)Nc2cc(NC(=O)C(=O)O)cc(NC(=O)C(=O)O)c2)C(=O)OC1=O		0.05		ED50 (Rattus norvegicus [6]): 19 mg/kg
CCCC(=O)Nc1cc(NC(=O)CCC)cc(N/C(C)=C2\C(=O)OC(=O)C(C(C)=O)=C2O)c1		0.05	7	
CC(=O)C1=C(O)/C(=C(\C)Nc2ccccc2)C(=O)OC1=O	76			
CCC(=O)c1c(O)oc(=O)c(C(=O)CC)c1O	39			
CC(=O)C1=C(O)/C(=C(\C)Nc2cc(N)cc(O)c2)C(=O)OC1=O.Cl		0.5		inhibition (INH) [8]: 24%; inhibition (INH) [9]: 18%; inhibition (INH) [14]: -0.7%; inhibition (INH) [15]: 5%; ED50 (Rattus norvegicus [6]): 8 mg/kg
CC(=O)C1=C(O)/C(=C(\C)Nc2cccc(NC(=O)C(=O)C(=O)O)c2)C(=O)OC1=O		0.03	21	
CCOC(=O)C(=O)Nc1cc(NC(=O)C(=O)OCC)cc(N/C(C)=C2\C(=O)OC(=O)C(C(C)=O)=C2O)c1		0.03		ED50 (Rattus norvegicus [6]): 6.5 mg/kg
CC(=O)C1=C(O)/C(=C(\C)Nc2cc(N)cc(N)c2)C(=O)OC1=O		0.5		ED50 (Rattus norvegicus [6]): 0.9 mg/kg
CC(=O)Nc1cc(O)cc(N/C(C)=C2\C(=O)OC(=O)C(C(C)=O)=C2O)c1		0.02	2	inhibition (INH) [8]: 57%; inhibition (INH) [9]: 22%; inhibition (INH) [14]: 17%; inhibition (INH) [15]: 6%
CC(=O)C1=C(O)/C(=C(\C)Nc2c(Cl)cccc2Cl)C(=O)OC1=O	3			
CC(=O)C1=C(O)/C(=C(\C)Nc2ccc(NS(N)(=O)=O)cc2)C(=O)OC1=O		0.3	10	
CC(=O)C1=C(O)/C(=C(\C)Nc2cc(NS(C)(=O)=O)cc(NS(C)(=O)=O)c2)C(=O)OC1=O		0.3		inhibition in vivo at 50 mg/kg (Rattus norvegicus [12]): 9%
CC(=O)C1=C(O)/C(=C(\C)Nc2cccc(NC(=O)C(O)CO)c2)C(=O)OC1=O (stereo unspecified)		0.05	55	
CC(=O)Nc1ccc(N/C(C)=C2\C(=O)OC(=O)C(C(C)=O)=C2O)cc1				inhibition in vivo at 5 mg/kg (Rattus norvegicus [13]): 19%

Structure (SMILES)	inhibition in vivo at 10 mg/kg (Rattus norvegicus [1]) [%]	ED50 (Rattus norvegicus [2]) [mg/kg]	inhibition in vivo at 25 mg/kg (Rattus norvegicus [10]) [%]	other results
CCOC(=O)Nc1cc(NC(=O)OCC)cc(N/C(C)=C2\C(=O)OC(=O)C(C(C)=O)=C2O)c1		0.25	-18	
CCOC(=O)c1ccccc1N/C(C)=C1\C(=O)OC(=O)C(C(C)=O)=C1O				inhibition in vivo at 5 mg/kg (Rattus norvegicus [13]): 18%
CC(=O)C1=C(O)/C(=C(\C)Nc2ccc(OCC(=O)O)cc2)C(=O)OC1=O		0.5	2	
CC(=O)C1=C(O)/C(=C(\C)Nc2cccc(NC(=N)N)c2)C(=O)OC1=O.O=[N+]([O-])O		0.9	-7	
CC(=O)C1=C(O)/C(=C(\C)Nc2cc(O)c(O)c(O)c2)C(=O)OC1=O		0.4	-3	
CC(C)CC(=O)c1c(O)oc(=O)c(C(=O)CC(C)C)c1O	23			
CCCCC(=O)c1c(O)oc(=O)c(C(=O)CCCC)c1O	69			
CCCCCCC(=O)c1c(O)oc(=O)c(C(=O)CCCCCC)c1O	27			
CC(=O)C1=C(O)/C(=C(\C)Nc2cccc(NS(=O)(=O)c3ccccc3)c2)C(=O)OC1=O		1.3	7	
CC(=O)C1=C(O)/C(=C(\C)Nc2ccc(Cl)cc2)C(=O)OC1=O	84			
CC(=O)C1=C(O)/C(=C(\C)Nc2ccc(Cl)c(Cl)c2)C(=O)OC1=O	10			
COc1ccc(N/C(C)=C2\C(=O)OC(=O)C(C(C)=O)=C2O)cc1				inhibition in vivo at 5 mg/kg (Rattus norvegicus [13]): 27%
CC(=O)C1=C(O)/C(=C(\C)Nc2cc(O)ccc2N)C(=O)OC1=O				inhibition in vivo at 5 mg/kg (Rattus norvegicus [13]): 47%
CC(=O)C1=C(O)/C(=C(\C)Nc2ccc(C)cc2)C(=O)OC1=O	33			
CCC(=O)Nc1cccc(N/C(C)=C2\C(=O)OC(=O)C(C(C)=O)=C2O)c1		0.2	70	
COc1ccc(N(C)/C(C)=C2\C(=O)OC(=O)C(C(C)=O)=C2O)cc1				inhibition in vivo at 5 mg/kg (Rattus norvegicus [13]): 37%
COC(=O)c1ccc(N/C(C)=C2\C(=O)OC(=O)C(C(C)=O)=C2O)cc1				inhibition in vivo at 5 mg/kg (Rattus norvegicus [13]): 6%
CC(=O)C1=C(O)/C(=C(\C)Nc2cccc(Cl)c2)C(=O)OC1=O	74			
CC(=O)C1=C(O)/C(=C(\C)N(C)c2ccc(O)cc2)C(=O)OC1=O				inhibition in vivo at 5 mg/kg (Rattus norvegicus [13]): 42%
CC(=O)C1=C(O)/C(=C(\C)Nc2cccc(O)c2)C(=O)OC1=O		1.6	0	
CC(=O)C1=C(O)/C(=C(\C)Nc2ccccc2Cl)C(=O)OC1=O	36			
CCC(=O)Nc1cc(NC(=O)CC)cc(N/C(C)=C2\C(=O)OC(=O)C(C(C)=O)=C2O)c1		0.003		inhibition in vivo at 50 mg/kg (Rattus norvegicus [12]): 14%
